Test results taken from ChEMBL document CHEMBL4004881, “Perfluorinated hydroxamic acids are potent and selective inhibitors of HDAC-like enzymes from Pseudomonas aeruginosa” (Bioorg Med Chem Lett, 2017).

Assays:
Histone deacetylase 4 = Histone deacetylase 4 (Homo sapiens, UniProt P56524); assay: Inhibition of human HDAC4 using Boc-Lys(trifluoroacetyl)-AMC as substrate preincubated for 30 mins followed by substrate addition measured after 60 mins by trypsin-based fluorescence assay
[1] = target: T1, Protein deacetylase HDAC6 (Homo sapiens, UniProt Q9UBN7); assay: Inhibition of human HDAC6 using Boc-Lys(Ac)-AMC as substrate preincubated for 30 mins followed by substrate addition measured after 60 mins by trypsin-based fluorescence assay
T1 sequence (Q9UBN7 whole entry): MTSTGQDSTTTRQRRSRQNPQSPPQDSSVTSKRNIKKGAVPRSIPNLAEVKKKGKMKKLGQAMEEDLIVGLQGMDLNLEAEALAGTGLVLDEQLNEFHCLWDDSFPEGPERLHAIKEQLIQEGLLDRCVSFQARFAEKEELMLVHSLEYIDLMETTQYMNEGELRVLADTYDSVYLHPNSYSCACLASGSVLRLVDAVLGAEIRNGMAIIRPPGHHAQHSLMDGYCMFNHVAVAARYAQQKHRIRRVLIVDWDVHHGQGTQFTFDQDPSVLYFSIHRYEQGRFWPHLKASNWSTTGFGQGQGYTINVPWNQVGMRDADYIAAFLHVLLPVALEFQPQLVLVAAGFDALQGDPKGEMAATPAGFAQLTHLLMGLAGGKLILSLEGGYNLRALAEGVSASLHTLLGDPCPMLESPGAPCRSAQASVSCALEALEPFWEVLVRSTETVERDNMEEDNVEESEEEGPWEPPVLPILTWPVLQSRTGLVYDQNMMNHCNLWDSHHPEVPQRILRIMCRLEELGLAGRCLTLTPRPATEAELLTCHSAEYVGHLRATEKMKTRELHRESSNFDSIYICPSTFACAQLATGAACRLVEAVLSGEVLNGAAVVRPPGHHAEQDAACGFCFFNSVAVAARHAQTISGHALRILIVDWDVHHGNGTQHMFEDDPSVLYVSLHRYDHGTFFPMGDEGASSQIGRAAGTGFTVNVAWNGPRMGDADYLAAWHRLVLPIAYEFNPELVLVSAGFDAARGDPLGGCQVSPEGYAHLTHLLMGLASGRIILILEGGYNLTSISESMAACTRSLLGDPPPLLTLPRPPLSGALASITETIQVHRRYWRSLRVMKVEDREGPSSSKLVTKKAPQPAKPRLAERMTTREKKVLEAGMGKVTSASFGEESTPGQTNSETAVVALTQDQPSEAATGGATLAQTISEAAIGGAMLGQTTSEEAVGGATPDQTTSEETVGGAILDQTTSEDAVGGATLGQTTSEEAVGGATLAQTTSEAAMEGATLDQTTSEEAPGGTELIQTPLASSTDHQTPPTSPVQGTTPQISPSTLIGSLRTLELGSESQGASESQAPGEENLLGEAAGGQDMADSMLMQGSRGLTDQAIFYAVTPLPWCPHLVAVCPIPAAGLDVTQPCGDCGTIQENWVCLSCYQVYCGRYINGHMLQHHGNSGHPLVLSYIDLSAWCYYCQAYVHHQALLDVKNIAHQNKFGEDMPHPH
In short: (§1)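 Fluorogenic deacetylase assay with Boc-Lys(Ac)-AMC substrate. After a 30 min incubation, trypsin was added to convert the deacetylated substrate to the fluorescent dye.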

[2] = Inhibition of Pseudomonas aeruginosa PA0321 using Boc-Lys(trifluoroacetyl)-AMC as substrate preincubated for 30 mins followed by substrate addition measured after 60 mins by trypsin-based fluorescence assay
[3] = Inhibition of Pseudomonas aeruginosa PA3774 using Boc-Lys(trifluoroacetyl)-AMC as substrate preincubated for 30 mins followed by substrate addition measured after 60 mins by trypsin-based fluorescence assay
[4] = Inhibition of Bordetella HDAH using Boc-Lys(trifluoroacetyl)-AMC as substrate preincubated for 30 mins followed by substrate addition measured after 60 mins by trypsin-based fluorescence assay
In short: (§2)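 Bacterial HDAH activity was measured by a fluorogenic assay in which the deacetylated substrate is converted to fluorescent dye by trypsin. Ki was calculated via Cheng-Prusoff from IC50 values, which were fitted to dose-response curves spanning 10 ligand concentrations.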

Histone deacetylase 8 = target: T2, Histone deacetylase 8 (Homo sapiens, UniProt Q9BY41); assay: Inhibition of human HDAC8 using Boc-Lys(trifluoroacetyl)-AMC as substrate preincubated for 30 mins followed by substrate addition measured after 60 mins by trypsin-based fluorescence assay
T2 sequence (Q9BY41 whole entry): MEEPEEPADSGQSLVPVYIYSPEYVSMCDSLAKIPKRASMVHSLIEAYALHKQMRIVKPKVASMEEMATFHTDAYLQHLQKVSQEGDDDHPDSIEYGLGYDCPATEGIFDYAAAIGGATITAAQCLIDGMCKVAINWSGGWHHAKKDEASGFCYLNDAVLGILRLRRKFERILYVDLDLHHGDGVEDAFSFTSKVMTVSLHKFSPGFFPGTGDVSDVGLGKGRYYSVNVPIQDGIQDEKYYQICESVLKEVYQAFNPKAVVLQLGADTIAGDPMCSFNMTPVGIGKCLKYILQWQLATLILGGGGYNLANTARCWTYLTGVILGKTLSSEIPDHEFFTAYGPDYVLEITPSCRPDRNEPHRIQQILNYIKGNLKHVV
In short: (§3)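 Boc-Lys(trifluoroacetyl)-AMC served as substrate in a fluorogenic activity assay. Trypsin was added after a 30 min incubation to release the fluorescent dye from the deacetylated product. IC50 values came from 10-point ligand dose-response curves and were converted to Ki by the Cheng-Prusoff relation.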

[5] = Inhibition of Pseudomonas aeruginosa PA1409 using Boc-Lys(trifluoroacetyl)-AMC as substrate preincubated for 30 mins followed by substrate addition measured after 60 mins by trypsin-based fluorescence assay
Histone deacetylase 1 = Histone deacetylase 1 (Homo sapiens, UniProt Q13547); assay: Inhibition of human HDAC1 using Boc-Lys(Ac)-AMC as substrate preincubated for 30 mins followed by substrate addition measured after 60 mins by trypsin-based fluorescence assay; in short: as §1
Sequence of Histone deacetylase 1 (Q13547 whole entry): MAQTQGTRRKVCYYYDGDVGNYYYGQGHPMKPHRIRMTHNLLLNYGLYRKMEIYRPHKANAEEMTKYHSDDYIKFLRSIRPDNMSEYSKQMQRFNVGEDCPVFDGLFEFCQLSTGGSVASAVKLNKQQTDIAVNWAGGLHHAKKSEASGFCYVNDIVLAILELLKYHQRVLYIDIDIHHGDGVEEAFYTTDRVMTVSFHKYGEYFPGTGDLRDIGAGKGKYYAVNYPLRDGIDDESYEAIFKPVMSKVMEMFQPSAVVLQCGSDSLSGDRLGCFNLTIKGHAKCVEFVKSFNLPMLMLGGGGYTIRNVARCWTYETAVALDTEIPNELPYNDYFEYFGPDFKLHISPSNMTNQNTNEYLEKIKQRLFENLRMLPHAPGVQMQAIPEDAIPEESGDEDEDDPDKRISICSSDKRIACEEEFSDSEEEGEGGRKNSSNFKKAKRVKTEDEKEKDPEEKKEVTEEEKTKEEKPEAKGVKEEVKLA

[6] = Inhibition of Alcaligenes HDAH using Boc-Lys(trifluoroacetyl)-AMC as substrate preincubated for 30 mins followed by substrate addition measured after 60 mins by trypsin-based fluorescence assay; in short: as §2
Histone deacetylase 5 = Histone deacetylase 5 (Homo sapiens, UniProt Q9UQL6); assay: Inhibition of human HDAC5 using Boc-Lys(trifluoroacetyl)-AMC as substrate preincubated for 30 mins followed by substrate addition measured after 60 mins by trypsin-based fluorescence assay
Sequence of Histone deacetylase 5 (Q9UQL6 whole entry): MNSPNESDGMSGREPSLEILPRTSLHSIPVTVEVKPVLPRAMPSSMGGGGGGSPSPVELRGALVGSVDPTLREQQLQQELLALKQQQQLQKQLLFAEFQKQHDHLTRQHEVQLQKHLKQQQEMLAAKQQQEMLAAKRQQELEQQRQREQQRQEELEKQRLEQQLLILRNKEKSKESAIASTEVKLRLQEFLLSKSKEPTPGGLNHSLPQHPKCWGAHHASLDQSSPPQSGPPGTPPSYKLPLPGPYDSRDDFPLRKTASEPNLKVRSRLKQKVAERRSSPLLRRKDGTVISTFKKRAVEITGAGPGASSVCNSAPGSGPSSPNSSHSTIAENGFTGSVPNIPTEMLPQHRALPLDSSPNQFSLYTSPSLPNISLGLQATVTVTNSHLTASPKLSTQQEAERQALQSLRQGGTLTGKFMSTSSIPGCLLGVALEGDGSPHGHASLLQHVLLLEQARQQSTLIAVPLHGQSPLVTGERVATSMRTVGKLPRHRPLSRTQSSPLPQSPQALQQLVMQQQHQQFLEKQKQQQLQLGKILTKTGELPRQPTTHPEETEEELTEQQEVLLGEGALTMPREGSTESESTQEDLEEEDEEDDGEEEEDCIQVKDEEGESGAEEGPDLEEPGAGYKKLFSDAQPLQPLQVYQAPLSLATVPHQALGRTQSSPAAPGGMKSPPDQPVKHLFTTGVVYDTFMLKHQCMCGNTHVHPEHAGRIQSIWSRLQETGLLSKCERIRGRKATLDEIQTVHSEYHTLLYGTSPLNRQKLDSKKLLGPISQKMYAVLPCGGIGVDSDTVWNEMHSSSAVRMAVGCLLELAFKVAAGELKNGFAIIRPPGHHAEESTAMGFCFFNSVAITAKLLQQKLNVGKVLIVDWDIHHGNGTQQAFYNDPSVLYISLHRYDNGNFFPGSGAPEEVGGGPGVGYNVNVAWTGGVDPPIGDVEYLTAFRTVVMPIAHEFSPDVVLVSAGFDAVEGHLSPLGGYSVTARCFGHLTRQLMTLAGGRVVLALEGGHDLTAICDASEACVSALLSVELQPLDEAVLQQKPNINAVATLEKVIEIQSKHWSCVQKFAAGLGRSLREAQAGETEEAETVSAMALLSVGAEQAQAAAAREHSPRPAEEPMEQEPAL

Histone deacetylase 7 = target: T3, Histone deacetylase 7 (Homo sapiens, UniProt Q8WUI4); assay: Inhibition of human HDAC7 using Boc-Lys(trifluoroacetyl)-AMC as substrate preincubated for 30 mins followed by substrate addition measured after 60 mins by trypsin-based fluorescence assay; in short: as §3
T3 sequence (Q8WUI4 whole entry): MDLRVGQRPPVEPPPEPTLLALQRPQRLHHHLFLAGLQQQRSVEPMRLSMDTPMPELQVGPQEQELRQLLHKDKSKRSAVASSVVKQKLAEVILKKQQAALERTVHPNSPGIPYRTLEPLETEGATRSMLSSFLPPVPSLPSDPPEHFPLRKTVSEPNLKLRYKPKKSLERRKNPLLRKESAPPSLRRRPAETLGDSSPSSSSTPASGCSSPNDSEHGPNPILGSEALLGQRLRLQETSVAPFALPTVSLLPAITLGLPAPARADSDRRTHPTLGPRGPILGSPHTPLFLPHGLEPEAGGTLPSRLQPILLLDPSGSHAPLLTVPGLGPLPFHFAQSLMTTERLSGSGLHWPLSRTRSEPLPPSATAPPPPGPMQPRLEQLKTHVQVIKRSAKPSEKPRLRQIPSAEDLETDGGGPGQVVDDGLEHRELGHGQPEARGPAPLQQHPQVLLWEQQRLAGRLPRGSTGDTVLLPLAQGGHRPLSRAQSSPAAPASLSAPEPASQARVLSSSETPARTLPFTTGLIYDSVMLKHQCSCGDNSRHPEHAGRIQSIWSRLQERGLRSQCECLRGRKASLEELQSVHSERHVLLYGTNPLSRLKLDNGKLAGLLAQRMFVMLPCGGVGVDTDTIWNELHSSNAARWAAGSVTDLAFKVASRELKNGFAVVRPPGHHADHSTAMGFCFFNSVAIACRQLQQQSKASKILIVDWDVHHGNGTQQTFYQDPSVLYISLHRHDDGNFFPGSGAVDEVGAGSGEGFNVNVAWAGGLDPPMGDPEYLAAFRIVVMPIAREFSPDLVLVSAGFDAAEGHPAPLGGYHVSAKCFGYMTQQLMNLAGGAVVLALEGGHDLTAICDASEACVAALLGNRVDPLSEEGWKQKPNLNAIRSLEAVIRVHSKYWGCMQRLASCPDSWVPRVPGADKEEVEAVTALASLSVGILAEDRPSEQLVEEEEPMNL

Sequence of Histone deacetylase 4 (P56524 whole entry): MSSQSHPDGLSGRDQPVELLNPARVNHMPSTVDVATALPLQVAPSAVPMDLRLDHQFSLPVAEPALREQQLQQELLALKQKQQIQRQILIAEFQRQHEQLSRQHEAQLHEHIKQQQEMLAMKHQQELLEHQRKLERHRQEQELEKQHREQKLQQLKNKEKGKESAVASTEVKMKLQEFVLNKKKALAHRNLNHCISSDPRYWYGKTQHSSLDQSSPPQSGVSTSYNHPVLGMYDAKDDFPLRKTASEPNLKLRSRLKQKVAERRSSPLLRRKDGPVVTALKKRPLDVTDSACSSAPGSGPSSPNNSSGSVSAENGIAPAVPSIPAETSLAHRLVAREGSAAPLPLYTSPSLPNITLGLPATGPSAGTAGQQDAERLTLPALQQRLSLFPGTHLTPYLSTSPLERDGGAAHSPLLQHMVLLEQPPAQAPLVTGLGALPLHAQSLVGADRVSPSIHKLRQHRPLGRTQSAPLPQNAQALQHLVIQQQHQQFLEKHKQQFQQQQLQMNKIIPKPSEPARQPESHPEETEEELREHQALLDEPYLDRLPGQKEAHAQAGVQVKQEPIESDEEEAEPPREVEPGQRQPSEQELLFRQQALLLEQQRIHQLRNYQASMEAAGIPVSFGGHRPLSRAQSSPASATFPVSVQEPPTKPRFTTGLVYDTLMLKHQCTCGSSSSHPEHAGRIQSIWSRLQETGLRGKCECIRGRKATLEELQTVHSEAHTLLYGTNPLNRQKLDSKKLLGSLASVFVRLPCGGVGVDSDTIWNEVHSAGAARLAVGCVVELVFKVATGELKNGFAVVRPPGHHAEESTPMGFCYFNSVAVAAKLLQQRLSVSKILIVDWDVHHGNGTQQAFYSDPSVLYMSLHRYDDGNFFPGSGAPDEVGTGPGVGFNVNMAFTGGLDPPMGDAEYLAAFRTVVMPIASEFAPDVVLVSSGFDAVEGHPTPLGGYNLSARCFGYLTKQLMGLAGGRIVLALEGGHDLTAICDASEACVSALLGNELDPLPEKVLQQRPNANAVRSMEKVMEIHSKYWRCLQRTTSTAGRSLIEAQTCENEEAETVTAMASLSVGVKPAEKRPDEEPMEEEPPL

| SMILES | Ki (Histone deacetylase 4) | Ki [1] | Ki [2] | Ki [3] | Ki [4] | Ki (Histone deacetylase 8) | Ki [5] | Ki (Histone deacetylase 1) | Ki [6] | Ki (Histone deacetylase 5) | Ki (Histone deacetylase 7) |
| --- | --- | --- | --- | --- | --- | --- | --- | --- | --- | --- | --- |
| O=C(NO)C(F)(F)C(F)(F)C(F)(F)C(F)(F)C(F)(F)C(F)(F)C(=O)Nc1ccc(Cl)cc1 | > 50 µM | – | 2.1 µM | 0.17 µM | 0.086 µM | – | 5.7 µM | – | 0.086 µM | > 50 µM | – |
| O=C(NO)C(F)(F)C(F)(F)C(F)(F)C(F)(F)C(F)(F)C(F)(F)C(=O)Nc1ccccc1Cl | > 50 µM | > 50 µM | 0.8 µM | 0.16 µM | 0.24 µM | > 50 µM | > 50 µM | > 50 µM | 0.24 µM | > 50 µM | > 50 µM |
| Cc1ccccc1NC(=O)C(F)(F)C(F)(F)C(F)(F)C(F)(F)C(F)(F)C(F)(F)C(=O)NO | > 50 µM | > 50 µM | 84 µM | 0.16 µM | 0.62 µM | > 50 µM | > 50 µM | > 50 µM | 0.62 µM | > 50 µM | > 50 µM |
| Cc1ccc(NC(=O)C(F)(F)C(F)(F)C(F)(F)C(F)(F)C(F)(F)C(F)(F)C(=O)NO)cc1C | > 50 µM | 20 µM | 1.6 µM | 0.1 µM | 0.11 µM | 8.4 µM | 5.8 µM | 7 µM | 0.11 µM | > 50 µM | 2.5 µM |
| O=C(NO)C(F)(F)C(F)(F)C(F)(F)C(F)(F)C(F)(F)C(F)(F)C(=O)Nc1cccc2cc3ccccc3cc12 | > 50 µM | – | 9 µM | 1.1 µM | – | – | 11 µM | – | – | > 50 µM | – |

The remaining lines, values ahead:

| Ki (Histone deacetylase 4) | Ki [1] | Ki [2] | Ki [3] | Ki [4] | Ki (Histone deacetylase 8) | Ki [5] | Ki (Histone deacetylase 1) | Ki [6] | Ki (Histone deacetylase 5) | Ki (Histone deacetylase 7) | SMILES |
| --- | --- | --- | --- | --- | --- | --- | --- | --- | --- | --- | --- |
| > 50 µM | > 50 µM | 0.27 µM | 0.092 µM | 0.45 µM | > 50 µM | 11 µM | > 50 µM | 0.45 µM | > 50 µM | > 50 µM | Cc1cccc(NC(=O)C(F)(F)C(F)(F)C(F)(F)C(F)(F)C(F)(F)C(F)(F)C(=O)NO)c1 |
| > 50 µM | > 50 µM | 0.49 µM | 0.46 µM | 0.33 µM | > 50 µM | > 50 µM | > 50 µM | 0.33 µM | > 50 µM | > 50 µM | O=C(NO)C(F)(F)C(F)(F)C(F)(F)C(F)(F)C(F)(F)C(F)(F)C(=O)Nc1ccc(F)cc1 |
| > 50 µM | > 50 µM | 0.073 µM | 0.046 µM | 0.17 µM | > 50 µM | 11 µM | > 50 µM | 0.17 µM | > 50 µM | > 50 µM | O=C(NO)C(F)(F)C(F)(F)C(F)(F)C(F)(F)C(F)(F)C(F)(F)C(=O)Nc1cccc(Cl)c1 |
| > 50 µM | > 50 µM | 0.37 µM | 1.2 µM | 0.18 µM | > 50 µM | > 50 µM | > 50 µM | 0.18 µM | > 50 µM | > 50 µM | COc1ccc(NC(=O)C(F)(F)C(F)(F)C(F)(F)C(F)(F)C(F)(F)C(F)(F)C(=O)NO)cc1 |
| > 50 µM | > 50 µM | > 50 µM | 2.7 µM | > 50 µM | > 50 µM | > 50 µM | > 50 µM | > 50 µM | > 50 µM | > 50 µM | CN(C)c1ccc(NC(=O)C(F)(F)C(F)(F)C(F)(F)C(F)(F)C(F)(F)C(F)(F)C(=O)NO)cc1 |
